Measurements taken from ChEMBL document CHEMBL1140274, “Synthesis of (1,4)-naphthoquinono-[3,2-c]-1H-pyrazoles and their (1,4)-naphthohydroquinone derivatives as antifungal, antibacterial, and anticancer agents” (2005).
Values after ≈ are worked out from the molar mass of the structure shown.

What was measured:
Rattus norvegicus [1] = assay: Anticancer activity against Walker 256 carcinosarcoma in rats at a dose of 50 mg/kg [Inactive]; format: functional
Pseudomonas aeruginosa = assay: In-vitro minimum inhibitory concentration against the growth of Pseudomonas aeruginosa; format: functional
How it was run: (§1)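 Broth microdilution following NCCLS against each bacterial strain, with the MIC taken as the endpoint.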

Staphylococcus aureus = assay: In-vitro minimum inhibitory concentration against the growth of Staphylococcus aureus; format: functional; how it was run: as §1
Aspergillus fumigatus = assay: In-vitro minimum inhibitory concentration against the growth of Aspergillus fumigatus; format: functional
How it was run: (§2)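 Broth microdilution following NCCLS, run in 96-well plates with RPMI 1640 medium buffered with MOPS. The MIC was the endpoint against each fungal isolate.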

Enterococcus faecalis = assay: In-vitro minimum inhibitory concentration against the growth of Streptococcus faecalis; format: functional; how it was run: as §1
Trichophyton benhamiae = assay: In-vitro minimum inhibitory concentration against the growth of Trichophyton mentagrophytes; format: functional, Trichophyton mentagraphytes; how it was run: as §2
Klebsiella pneumoniae = assay: In-vitro minimum inhibitory concentration against the growth of Klebsiella pneumoniae; format: functional; how it was run: as §1
Escherichia coli = assay: In-vitro minimum inhibitory concentration against the growth of Escherichia coli; format: functional; how it was run: as §1
Candida parapsilosis = assay: In-vitro minimum inhibitory concentration against the growth of Candida parapsilosis (ATCC 22019); format: functional; details: Lodderomyces parapsilosis; how it was run: as §2
Sporothrix schenckii = assay: In-vitro minimum inhibitory concentration against the growth of Sporothrix schenckii; format: functional; how it was run: as §2
Candida albicans = assay: In-vitro minimum inhibitory concentration against the growth of Candida albicans; format: functional; how it was run: as §2
Cryptococcus neoformans = assay: In-vitro minimum inhibitory concentration against the growth of Cryptococcus neoformans; format: functional; how it was run: as §2
Rattus norvegicus [2] = assay: Anticancer activity against Walker 256 carcinosarcoma in rats at a dose of 10 mg/kg [Active]; format: functional

O=C1c2ccccc2C(=O)c2[nH]ncc21
T/C (Rattus norvegicus [1]): 115%

O=C(NNc1ccc([N+](=O)[O-])cc1[N+](=O)[O-])c1[nH]nc2c(O)c3ccccc3c(O)c12
MIC (Pseudomonas aeruginosa): > 50 µg/mL
MIC (Staphylococcus aureus): > 50 µg/mL
MIC (Aspergillus fumigatus): > 50 µg/mL
MIC (Enterococcus faecalis): > 50 µg/mL
MIC (Trichophyton benhamiae): > 50 µg/mL
MIC (Klebsiella pneumoniae): > 50 µg/mL
MIC (Escherichia coli): > 50 µg/mL
MIC (Candida parapsilosis): > 50 µg/mL
MIC (Sporothrix schenckii): > 50 µg/mL
MIC (Candida albicans): 25 µg/mL (≈ 58.9 µM)
MIC (Cryptococcus neoformans): > 50 µg/mL

NC[C@H]1O[C@H](O[C@H]2[C@H](O)[C@@H](O[C@H]3O[C@H](CO)[C@@H](O)[C@H](N)[C@H]3O)[C@H](N)C[C@@H]2N)[C@H](O)[C@@H](O)[C@@H]1O [KANAMYCIN]
MIC (Pseudomonas aeruginosa): > 128 µg/mL
MIC (Staphylococcus aureus): 2 µg/mL (≈ 4.13 µM)
MIC (Klebsiella pneumoniae): 32 µg/mL (≈ 66 µM)
MIC (Escherichia coli): 16 µg/mL (≈ 33 µM)

C=CCNC(=O)c1[nH]nc2c1C(=O)c1ccccc1C2=O
MIC (Pseudomonas aeruginosa): > 50 µg/mL
MIC (Staphylococcus aureus): > 50 µg/mL
MIC (Aspergillus fumigatus): > 50 µg/mL
MIC (Enterococcus faecalis): > 50 µg/mL
MIC (Trichophyton benhamiae): > 50 µg/mL
MIC (Klebsiella pneumoniae): 12.5 µg/mL (≈ 44.4 µM)
MIC (Escherichia coli): 12.5 µg/mL (≈ 44.4 µM)
MIC (Candida parapsilosis): > 50 µg/mL
MIC (Sporothrix schenckii): > 50 µg/mL
MIC (Candida albicans): > 50 µg/mL
MIC (Cryptococcus neoformans): > 50 µg/mL

O=C1c2ccccc2C(=O)c2c1n[nH]c2C(=O)NNc1ccccc1
MIC (Pseudomonas aeruginosa): > 50 µg/mL
MIC (Staphylococcus aureus): > 50 µg/mL
MIC (Aspergillus fumigatus): > 50 µg/mL
MIC (Enterococcus faecalis): 25 µg/mL (≈ 75.2 µM)
MIC (Trichophyton benhamiae): > 50 µg/mL
MIC (Klebsiella pneumoniae): 12.5 µg/mL (≈ 37.6 µM)
MIC (Escherichia coli): > 50 µg/mL
MIC (Candida parapsilosis): > 50 µg/mL
MIC (Sporothrix schenckii): > 50 µg/mL
MIC (Candida albicans): > 50 µg/mL
MIC (Cryptococcus neoformans): > 50 µg/mL

CCOC(=O)c1[nH]nc2c1C(=O)c1ccccc1C2=O
MIC (Pseudomonas aeruginosa): > 50 µg/mL
MIC (Staphylococcus aureus): 25 µg/mL (≈ 92.5 µM)
MIC (Aspergillus fumigatus): > 50 µg/mL
MIC (Enterococcus faecalis): 12.5 µg/mL (≈ 46.3 µM)
MIC (Trichophyton benhamiae): > 50 µg/mL
MIC (Klebsiella pneumoniae): 12.5 µg/mL (≈ 46.3 µM)
MIC (Escherichia coli): 25 µg/mL (≈ 92.5 µM)
MIC (Candida parapsilosis): > 50 µg/mL
MIC (Sporothrix schenckii): > 50 µg/mL
MIC (Candida albicans): > 50 µg/mL
MIC (Cryptococcus neoformans): > 50 µg/mL

CCOC(=O)c1[nH]nc2c(O)c3ccccc3c(O)c12
MIC (Pseudomonas aeruginosa): > 50 µg/mL
MIC (Staphylococcus aureus): 25 µg/mL (≈ 91.8 µM)
MIC (Aspergillus fumigatus): 25 µg/mL (≈ 91.8 µM)
MIC (Enterococcus faecalis): 25 µg/mL (≈ 91.8 µM)
MIC (Trichophyton benhamiae): 25 µg/mL (≈ 91.8 µM)
MIC (Klebsiella pneumoniae): 6.25 µg/mL (≈ 23 µM)
MIC (Escherichia coli): 6.25 µg/mL (≈ 23 µM)
MIC (Candida parapsilosis): 12.5 µg/mL (≈ 45.9 µM)
MIC (Sporothrix schenckii): 50 µg/mL (≈ 184 µM)
MIC (Candida albicans): 6.25 µg/mL (≈ 23 µM)
MIC (Cryptococcus neoformans): 6.25 µg/mL (≈ 23 µM)

GENTAMICIN
MIC (Pseudomonas aeruginosa): 0.78 µg/mL
MIC (Staphylococcus aureus): 0.78 µg/mL
MIC (Klebsiella pneumoniae): 0.39 µg/mL

NNC(=O)c1[nH]nc2c(O)c3ccccc3c(O)c12
MIC (Pseudomonas aeruginosa): > 50 µg/mL
MIC (Staphylococcus aureus): > 50 µg/mL
MIC (Aspergillus fumigatus): > 50 µg/mL
MIC (Enterococcus faecalis): > 50 µg/mL
MIC (Trichophyton benhamiae): > 50 µg/mL
MIC (Klebsiella pneumoniae): > 50 µg/mL
MIC (Escherichia coli): > 50 µg/mL
MIC (Candida parapsilosis): > 50 µg/mL
MIC (Sporothrix schenckii): > 50 µg/mL
MIC (Candida albicans): 25 µg/mL (≈ 96.8 µM)
MIC (Cryptococcus neoformans): 25 µg/mL (≈ 96.8 µM)

NNC(=O)c1[nH]nc2c1C(=O)c1ccccc1C2=O
MIC (Pseudomonas aeruginosa): > 50 µg/mL
MIC (Staphylococcus aureus): > 50 µg/mL
MIC (Aspergillus fumigatus): > 50 µg/mL
MIC (Enterococcus faecalis): > 50 µg/mL
MIC (Trichophyton benhamiae): > 50 µg/mL
MIC (Klebsiella pneumoniae): > 50 µg/mL
MIC (Escherichia coli): > 50 µg/mL
MIC (Candida parapsilosis): > 50 µg/mL
MIC (Sporothrix schenckii): > 50 µg/mL
MIC (Candida albicans): > 50 µg/mL
MIC (Cryptococcus neoformans): > 50 µg/mL

Clc1ccc(COC(Cn2ccnc2)c2ccc(Cl)cc2Cl)c(Cl)c1 (stereo not given) [MICONAZOLE]
MIC (Aspergillus fumigatus): 12.5 µg/mL (≈ 30 µM)
MIC (Trichophyton benhamiae): < 0.78 µg/mL
MIC (Candida albicans): 25 µg/mL (≈ 60.1 µM)
MIC (Cryptococcus neoformans): 12.5 µg/mL (≈ 30 µM)

O=C1c2ccccc2C(=O)c2c1n[nH]c2C(=O)NCCO
MIC (Pseudomonas aeruginosa): > 50 µg/mL
MIC (Staphylococcus aureus): > 50 µg/mL
MIC (Aspergillus fumigatus): > 50 µg/mL
MIC (Enterococcus faecalis): > 50 µg/mL
MIC (Trichophyton benhamiae): > 50 µg/mL
MIC (Klebsiella pneumoniae): 25 µg/mL (≈ 87.6 µM)
MIC (Escherichia coli): 25 µg/mL (≈ 87.6 µM)
MIC (Candida parapsilosis): > 50 µg/mL
MIC (Sporothrix schenckii): > 50 µg/mL
MIC (Candida albicans): > 50 µg/mL
MIC (Cryptococcus neoformans): > 50 µg/mL

CNC(=O)c1[nH]nc2c1C(=O)c1ccccc1C2=O
MIC (Pseudomonas aeruginosa): > 50 µg/mL
MIC (Staphylococcus aureus): > 50 µg/mL
MIC (Aspergillus fumigatus): > 50 µg/mL
MIC (Enterococcus faecalis): > 50 µg/mL
MIC (Trichophyton benhamiae): > 50 µg/mL
MIC (Klebsiella pneumoniae): 25 µg/mL (≈ 97.9 µM)
MIC (Escherichia coli): > 50 µg/mL
MIC (Candida parapsilosis): 50 µg/mL (≈ 196 µM)
MIC (Sporothrix schenckii): > 50 µg/mL
MIC (Candida albicans): > 50 µg/mL
MIC (Cryptococcus neoformans): > 50 µg/mL

CCCCNC(=O)c1[nH]nc2c1C(=O)c1ccccc1C2=O
MIC (Pseudomonas aeruginosa): > 50 µg/mL
MIC (Staphylococcus aureus): > 50 µg/mL
MIC (Aspergillus fumigatus): > 50 µg/mL
MIC (Enterococcus faecalis): > 50 µg/mL
MIC (Trichophyton benhamiae): > 50 µg/mL
MIC (Klebsiella pneumoniae): > 50 µg/mL
MIC (Escherichia coli): > 50 µg/mL
MIC (Candida parapsilosis): > 50 µg/mL
MIC (Sporothrix schenckii): > 50 µg/mL
MIC (Candida albicans): > 50 µg/mL
MIC (Cryptococcus neoformans): > 50 µg/mL

C[C@@H]1[C@H](O)[C@@H](C)/C=C/C=C/C=C/C=C/C=C/C=C/C=C/[C@H](O[C@@H]2O[C@H](C)[C@@H](O)[C@H](N)[C@@H]2O)C[C@@H]2O[C@](O)(C[C@@H](O)C[C@@H](O)[C@H](O)CC[C@@H](O)C[C@@H](O)CC(=O)O[C@H]1C)C[C@H](O)[C@H]2C(=O)O [AMPHOTERICIN B]
MIC (Trichophyton benhamiae): 1.56 µg/mL (≈ 1.69 µM)
MIC (Candida albicans): 0.39 µg/mL (≈ 0.422 µM)
MIC (Cryptococcus neoformans): 0.78 µg/mL (≈ 0.844 µM)

OC(Cn1cncn1)(Cn1cncn1)c1ccc(F)cc1F [FLUCONAZOLE]
MIC (Aspergillus fumigatus): 2 µg/mL (≈ 6.53 µM)
MIC (Trichophyton benhamiae): 0.5 µg/mL (≈ 1.63 µM)
MIC (Candida parapsilosis): 2 µg/mL (≈ 6.53 µM)
MIC (Sporothrix schenckii): 2 µg/mL (≈ 6.53 µM)
MIC (Candida albicans): 1 µg/mL (≈ 3.27 µM)
MIC (Cryptococcus neoformans): 1 µg/mL (≈ 3.27 µM)

O=C1C=CC(=O)c2c(O)ccc(O)c21 [NAPHTHAZALIN]
T/C (Rattus norvegicus [2]): 37%

NYSTATIN
MIC (Sporothrix schenckii): 13.2 µg/mL
MIC (Candida albicans): 7.8 µg/mL
MIC (Cryptococcus neoformans): 3.5 µg/mL
